The list is not random: actives were taken first. Their share in the collection is about 5.8%.
Pf Dd2 inh: P. falciparum Dd2 growth inhibitors, primary screen, SYBR Green fluorescence, single dose replicates | 2.3% of 94,000 active | activity change, % at 10 µM | AID 1159554, 2015 | 72 h; hits give low values; in the data active = activity change below about -80%
IDH1 R132H inh: inhibitors of IDH1 R132H reductase, primary screen, biochemical, plate reader, single point. inhibition, % at 10 µM. 0.18% of 70,000 active. diaphorase/resazurin fluorescence, 60 min. Isocitrate dehydrogenase [NADP] cytoplasmic (Homo sapiens), O75874; in the data active = inhibition above about 34%;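 also: 0% = DMSO and 100% = no enzyme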
KDM4C inh: inhibitors of GASC-1 (KDM4C) histone demethylase, primary screen, biochemical, single concentration HTS; AID 720574, 2013; Lysine-specific demethylase 4C (Homo sapiens), Q9H3R0; GST-KDM4C 2-372, H3K9me3 peptide, LANCE TR-FRET; inhibition, % at 12.5 µM; 0.15% of 96,000 active;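 active = mean replicate inhibition above about 25%, with at least 55% of replicates also reaching it, limit read from the data, passing the limit was not always enough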
Target sequence (Q9H3R0 2-372 limits assumed): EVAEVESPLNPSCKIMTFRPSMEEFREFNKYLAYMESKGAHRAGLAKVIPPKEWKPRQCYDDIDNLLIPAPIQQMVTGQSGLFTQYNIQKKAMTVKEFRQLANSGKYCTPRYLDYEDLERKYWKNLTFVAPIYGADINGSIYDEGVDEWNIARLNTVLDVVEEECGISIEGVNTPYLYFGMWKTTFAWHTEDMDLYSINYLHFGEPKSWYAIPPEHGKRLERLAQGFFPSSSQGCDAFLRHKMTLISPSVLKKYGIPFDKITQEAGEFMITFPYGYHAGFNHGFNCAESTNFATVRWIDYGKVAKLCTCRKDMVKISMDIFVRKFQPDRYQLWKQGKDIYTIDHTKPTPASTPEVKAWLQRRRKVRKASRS
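material = GST-tagged GASC-1 (JMJD2C) catalytic fragment, aa 2-372 | amount = enzyme final amount 10 nM | medium = HEPES buffer, pH 7.5, plus ascorbate | also added = H3K9me3 peptide substrate, Fe(II), 2-oxoglutarate | dosing = single dose | times = 30 min demethylation and 1 h detection at room temperature | detection = LANCE TR-FRET | read-out basis = Fall in 671/618 emission ratio as inhibition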
Tcruzi prolif: T. cruzi intracellular proliferation inhibitors, primary screen, cell-based, beta-gal Tulahuen parasites, NIH3T3 host, luminescence; T. cruzi beta-gal in NIH3T3, GalScreen luminescence, 90 h; inhibition, % at 8.34 µM; 5.9% of 77,000 active; AID 624255, 2012;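 active = mean inhibition above about 93%, with at least 55% of replicates each passing it, limit read from the data, passing the limit was not always enough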
* hit, by the source's call; x = no result given.

SMILES | Pf Dd2 inh | IDH1 R132H inh | KDM4C inh | Tcruzi prolif
COc1ccc(CN(C)C[C@@H]2Oc3c(NC(=O)c4ccc(-c5nccs5)cc4)cccc3C(=O)N([C@@H](C)CO)C[C@H]2C)cc1 | -90* | -3 | x | 8
N#Cc1cccc(-c2ccc([C@H]3[C@H](CO)N4CCCCN(S(=O)(=O)c5ccccc5)C[C@@H]34)cc2)c1 | 12 | x | 1 | 88
C[C@@H]1CCCCO[C@@H](CN(C)C(=O)Nc2ccc(F)cc2)[C@@H](C)CN([C@H](C)CO)C(=O)c2cc(NC(=O)C3CCCCC3)ccc2O1 | -48 | 1 | -2 | 56
COc1cccc(C#Cc2ccc3c(c2)O[C@@H](CN(C)C(C)=O)[C@@H](C)CN([C@@H](C)CO)S3(=O)=O)c1 | -71 | -4 | -2 | 33
Cc1ccccc1-c1ccc2c(c1)O[C@@H](CN(C)Cc1ccncc1)[C@H](C)CN([C@H](C)CO)S2(=O)=O | -88* | 1 | 0 | 93
COc1ccc(CN2CC3(CCN(C(=O)Cc4ccncc4)CC3)c3c([nH]c4cc(OC)ccc34)[C@@H]2CO)cc1 | -86* | x | -2 | x
C[C@@H]1CCCCO[C@@H](CN(C)C(=O)CCCN(C)C)[C@H](C)CN([C@@H](C)CO)C(=O)c2cc(NC(=O)Nc3ccc4c(c3)OCO4)ccc2O1 | 54 | x | 3 | 106
COCC(=O)N(C)C[C@H]1Oc2ncc(C#CC(C)(C)O)cc2C(=O)N([C@@H](C)CO)C[C@H]1C | 37 | 2 | 27* | -37
O=C(Nc1ccccc1)N1CCCCN2[C@@H](CO)[C@@H](c3ccc(-c4ccccc4F)cc3)[C@@H]2C1 | -37 | x | -2 | 95
C[C@H](CO)N1C[C@H](C)[C@@H](CN(C)S(=O)(=O)c2ccc(Cl)cc2)OCCCC[C@H](C)Oc2ccc(NS(=O)(=O)c3ccccc3)cc2C1=O | -67 | x | 0 | x
N#C[C@H]1[C@H](c2ccc(C#CC3CCCC3)cc2)[C@H](CO)N1C(=O)Cc1ccccn1 | -43 | x | 0 | x
CO[C@H]1CN(C)C(=O)c2ccc(NC(=O)C3CCC3)cc2OC[C@H](C)N(Cc2cccnc2)C[C@H]1C | x | 0 | 1 | 60
C[C@H](CO)N1C[C@H](C)[C@H](CN(C)C(=O)Nc2ccccc2)Oc2ncc(C#CC3CCCC3)cc2C1=O | -34 | x | -1 | 61
Cc1ccccc1S(=O)(=O)N(C)C[C@H]1OCc2ccccc2-c2ccccc2C(=O)N([C@H](C)CO)C[C@H]1C | -86* | -6 | -1 | 93
CCc1cccc(-n2c(-c3ccco3)nc3c(cnn3-c3ccccc3Cl)c2=O)c1 | x | 46* | x | x
COc1cccc(C#Cc2ccc([C@@H]3[C@@H](CO)N4C(=O)CN(C(=O)c5ccccc5)C[C@@H]34)cc2)c1 | -91* | x | -2 | x
O=C(Nc1ccc(Cl)cc1)N[C@H]1CC[C@H](CCNC(=O)c2ccccc2F)O[C@H]1CO | 15 | 43* | 40* | -53
C[C@@H]1CN([C@H](C)CO)C(=O)c2cccc(NC(=O)Nc3ccc4c(c3)OCO4)c2O[C@H]1CN(C)Cc1ccc2c(c1)OCO2 | -10 | x | -1 | 9
CC(C)CC#Cc1ccc([C@H]2[C@@H](CO)N3C(=O)CN(C(=O)Cc4ccccc4)C[C@H]23)cc1 | -85* | x | 0 | x
Cc1noc(C)c1S(=O)(=O)N(C)C[C@H]1OCc2ccccc2-c2c(n(C)c3ccccc23)C(=O)N([C@@H](C)CO)C[C@H]1C | -89* | -1 | 8 | 84
CC(C)NC(=O)Nc1cccc2c1O[C@H](CN(C)Cc1ccc(-c3ccccc3)cc1)[C@H](C)CN([C@@H](C)CO)C2=O | -85* | x | -2 | -42
CCC(=O)N1CCC2(CC1)CN(CC1CCCCC1)[C@@H](CO)c1c2c2ccc(OC)cc2n1C | -85* | x | -2 | x
C[C@@H]1CCCCO[C@H](CN(C)S(=O)(=O)c2ccc(Cl)cc2)[C@@H](C)CN([C@@H](C)CO)C(=O)c2cc(NS(=O)(=O)c3ccc(F)cc3)ccc2O1 | -56 | x | 1 | 86

Source: PubChem (Broad Institute)
